Test results published in ChEMBL document CHEMBL4270594, “Design, synthesis and pharmacological evaluation of new 3-(1H-benzimidazol-2-yl)quinolin-2(1H)-one derivatives as potential antitumor agents” (Eur J Med Chem, 2018).
The source made the active and inactive calls. The rule behind the calls is not given here.

Columns and labels:
NCI-H460 [1] = experiment: Antitumor activity against human NCI-H460 cells xenografted in Balb/c nude mouse assessed as relative tumor volume increment rate at 50 mg/kg, ip bid for 13 days measured on day 14 post last dose relative to control; type: functional
In short: (§1)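 SPF BALB/c nude mice carrying NCI-H460 xenografts were randomly grouped and given 25 or 50 mg/kg. Vehicle (5% DMSO in saline, v/v) and cisplatin 2 mg/kg were the controls, n = 6 per group. Tumour volume was followed to give the relative tumour increment rate (T/C, %). Tumours were harvested and weighed on day 14 to give the weight inhibitory rate.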

HepG2 [2] = experiment: Induction of apoptosis in human HepG2 cells transfected with p53 siRNA assessed as early apoptotic cells after 24 hrs by Annexin V-FITC/ propidium iodide staining based flow cytometry (reference value: 5.99 to 6.01%); type: functional
Mus musculus [3] = experiment: Toxicity in Balb/c nude mouse xenografted with human NCI-H460 cells assessed as change in body weight at 25 to 50 mg/kg, ip bid for 13 days; type: organism-based; settings: in vivo, 312 h
In short: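 SPF BALB/c nude mice bearing NCI-H460 xenografts, randomized and given 25 or 50 mg/kg in 5% DMSO/saline vehicle, with cisplatin 2 mg/kg as positive control; body weight tracked over the 13-day treatment; n = 6.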

NCI-H460 [4] = experiment: Cytotoxicity against human NCI-H460 cells after 48 hrs by MTT assay; type: functional, cell-based; settings: NCI-H460, 48 h
In short: (§2)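 MTT cytotoxicity assay run against HepG2 and BEL-7404 liver cancer, SK-OV-3 ovarian, NCI-H460 large-cell lung cancer and HL-7702 normal liver cells. 5-fluorouracil and cisplatin served as positive controls. IC50 is given as mean ± SD of three repeat experiments.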

Mus musculus [5] = experiment: Toxicity in Kunming mouse assessed as signs of peritonitis or damage to kidney at 50 mg/kg/day, ip for 14 consecutive days by microscopic method; type: organism-based; settings: in vivo
In short: (§3)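 Kunming mice given 50 mg/kg/day ip in 5% v/v DMSO/saline for 14 days; kidney, heart and liver harvested, sectioned for pathology slices and examined microscopically for peritonitis or organ damage versus control mice.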

Mus musculus [6] = experiment: Upregulation of cytochrome-c expression in tumor tissues of Balb/c nude mouse xenografted with human NCI-H460 cells at 25 to 50 mg/kg, ip bid for 13 days measured on day 14 by Western blot analysis; type: functional, organism-based
In short: (§4)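 Tumors from NCI-H460 xenografted BALB/c nude mice (25 or 50 mg/kg, vehicle 5% DMSO in saline) collected at day 14; protein levels in tumor tissue determined by western blot versus vehicle control.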

Mus musculus [7] = experiment: Toxicity in Kunming mouse assessed as change in body weight at 50 mg/kg/day, ip for 14 consecutive days measured daily during compound dosing; type: organism-based; settings: in vivo
In short: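 Kunming mice dosed intraperitoneally at 50 mg/kg per day for 14 consecutive days, compound dissolved in 5% v/v DMSO/saline; body weight recorded daily as a systemic toxicity parameter against a control group; six mice per group.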

Mus musculus [8] = experiment: Upregulation of caspase-9 protein expression in tumor tissues of Balb/c nude mouse xenografted with human NCI-H460 cells at 25 to 50 mg/kg, ip bid for 13 days measured on day 14 by Western blot analysis; type: functional, organism-based; in short: as §4
NCI-H460 [9] = experiment: Antitumor activity against human NCI-H460 cells xenografted in Balb/c nude mouse assessed as tumor growth inhibition at 50 mg/kg, ip bid for 13 days measured on day 14 post last dose relative to control; type: functional; settings: read-out: TGI; in short: as §1
NCI-H460 [10] = experiment: Antitumor activity against human NCI-H460 cells xenografted in Balb/c nude mouse assessed as tumor growth inhibition at 25 mg/kg, ip bid for 13 days measured on day 14 post last dose relative to control; type: functional; settings: read-out: TGI; in short: as §1
HepG2 [11] = experiment: Induction of apoptosis in human HepG2 cells transfected with p53 siRNA assessed as necrotic apoptotic cells after 24 hrs by Annexin V-FITC/ propidium iodide staining based flow cytometry (reference value: 15.6 to 15.7%); type: functional
HepG2 [12] = experiment: Cell cycle arrest in human HepG2 cells transfected with p53 siRNA assessed as accumulation at G2-phase after 48 hrs by propidium iodide staining based flow cytometry (reference value: 21.72 to 23.39%); type: functional
SK-OV-3 = experiment: Cytotoxicity against human SKOV3 cells after 48 hrs by MTT assay; type: functional, cell-based; settings: SK-OV-3, 48 h; in short: as §2
Mus musculus [13] = experiment: Downregulation of Bcl2 protein expression in tumor tissues of Balb/c nude mouse xenografted with human NCI-H460 cells at 25 to 50 mg/kg, ip bid for 13 days measured on day 14 by Western blot analysis; type: functional, organism-based
Mus musculus [14] = experiment: Effect on caspase-3 protein expression in tumor tissues of Balb/c nude mouse xenografted with human NCI-H460 cells at 25 to 50 mg/kg, ip bid for 13 days measured on day 14 by Western blot analysis; type: functional, organism-based
L02 = experiment: Cytotoxicity against human HL-7702 cells after 48 hrs by MTT assay; type: cell-based; settings: L02, 48 h; in short: as §2
BEL-7404 tumor cell line = experiment: Cytotoxicity against human Bel7404 cells after 48 hrs by MTT assay; type: functional, cell-based; settings: BEL-7404, 48 h; in short: as §2
HepG2 [15] = experiment: Cell cycle arrest in human HepG2 cells transfected with p53 siRNA assessed as accumulation at G1-phase after 48 hrs by propidium iodide staining based flow cytometry (reference value: 55.48 to 56.24%); type: functional
HepG2 [16] = experiment: Induction of apoptosis in human HepG2 cells transfected with p53 siRNA assessed as late apoptotic cells after 24 hrs by Annexin V-FITC/ propidium iodide staining based flow cytometry (reference value: 7.99 to 8.6%); type: functional
HepG2 [17] = experiment: Cytotoxicity against human HepG2 cells after 48 hrs by MTT assay; type: functional, cell-based; settings: HepG2, 48 h; in short: as §2
NCI-H460 [18] = experiment: Antitumor activity against human NCI-H460 cells xenografted in Balb/c nude mouse assessed as relative tumor volume increment rate at 25 mg/kg, ip bid for 13 days measured on day 14 post last dose relative to control; type: functional; in short: as §1
Mus musculus [19] = experiment: Toxicity in Kunming mouse assessed as signs of peritonitis or damage to liver at 50 mg/kg/day, ip for 14 consecutive days by microscopic method; type: organism-based; settings: in vivo; in short: as §3
HepG2 [20] = experiment: Induction of apoptosis in human HepG2 cells transfected with p53 siRNA assessed as live cells after 24 hrs by Annexin V-FITC/ propidium iodide staining based flow cytometry (reference value: 69.9 to 70.3%); type: functional
HepG2 [21] = experiment: Cell cycle arrest in human HepG2 cells transfected with p53 siRNA assessed as accumulation at S-phase after 48 hrs by propidium iodide staining based flow cytometry (reference value: 20.37 to 22.8%); type: functional
Mus musculus [22] = experiment: Toxicity in Kunming mouse assessed as signs of peritonitis or damage to heart at 50 mg/kg/day, ip for 14 consecutive days by microscopic method; type: organism-based; settings: in vivo; in short: as §3
NCI-H460 [23] = experiment: Antitumor activity against human NCI-H460 cells xenografted in Balb/c nude mouse assessed as induction of necrosis at 25 to 50 mg/kg, ip bid for 13 days measured on day 14 post last dose by hematoxylin and eosin staining based microscopic method; type: functional, organism-based
Mus musculus [24] = experiment: Upregulation of APAF-1 protein expression in tumor tissues of Balb/c nude mouse xenografted with human NCI-H460 cells at 25 to 50 mg/kg, ip bid for 13 days measured on day 14 by Western blot analysis; type: functional, organism-based

SMILES | T/C (NCI-H460 [1]) [%] | Activity (HepG2 [2]) [%] | Activity (Mus musculus [3]) | IC50 (NCI-H460 [4]) [µM] | Activity (Mus musculus [5]) | Activity (Mus musculus [6]) | Activity (Mus musculus [7]) | Activity (Mus musculus [8]) | inhibition in vivo at 50 mg/kg (NCI-H460 [9]) [%] | inhibition in vivo at 25 mg/kg (NCI-H460 [10]) [%] | Activity (HepG2 [11]) [%] | Activity (HepG2 [12]) [%] | IC50 (SK-OV-3) [µM] | Activity (Mus musculus [13]) | Activity (Mus musculus [14]) | IC50 (L02) [µM] | IC50 (BEL-7404 tumor cell line) [µM] | Activity (HepG2 [15]) [%] | Activity (HepG2 [16]) [%] | IC50 (HepG2 [17]) [µM] | other results
O=c1[nH]c2cc3c(cc2cc1-c1nc2cc(Cl)ccc2[nH]1)OCO3 | 38.1 | 11.2 | Non-Toxic | 30.4 | Non-Toxic | Active | Non-Toxic | Active | 55.1 | 46.2 | 6.29 | 18.96 | 24.7 | Active | inactive | > 100 | 9.06 | 74.18 | 7.96 | 10.6 | T/C (NCI-H460 [18]): 48.8%; Activity (Mus musculus [19]): Non-Toxic; Activity (HepG2 [20]): 74.6%; Activity (HepG2 [21]): 6.86%; Activity (Mus musculus [22]): Non-Toxic; Activity (NCI-H460 [23]): Active
O=c1[nH]c2ccccc2cc1-c1nc2cc(Cl)ccc2[nH]1 | 30.7 | 11.5 | Non-Toxic | 14.7 | Non-Toxic | Active | Non-Toxic | Active | 66.9 | 51.9 | 6.08 | 32.3 | 10.5 | Active | inactive | > 100 | 16.5 | 46.86 | 7.62 | 8.45 | Activity (Mus musculus [24]): Active; T/C (NCI-H460 [18]): 40.6%; Activity (Mus musculus [19]): Non-Toxic; Activity (HepG2 [20]): 74.8%; Activity (HepG2 [21]): 20.84%; Activity (Mus musculus [22]): Non-Toxic; Activity (NCI-H460 [23]): Active
